# From publication PMC3048920 (Clinical cancer research : an official journal of the …, 2011)
# Tests used:
# [1] = test system: patients with advanced solid malignancies; assay: Phase I dose escalation: dose-limiting toxicities and maximum tolerated dose; format: in vivo; settings: for Even ts, n/N: DLT events, cycle 1
# [2] = test system: patients with advanced solid malignancies; assay: Treatment-related adverse events and laboratory abnormalities; format: in vivo
# [3] = test system: Ki67 and pERK1/2 (pMAPK) in skin biopsies; assay: Skin biopsy pharmacodynamic biomarkers by immunohistochemistry; format: in vivo, human; settings: with increased dose, Cmax, AUCtau and Ctrough; baseline vs cycle 1 day 14; P < 0.05
# [4] = test system: advanced malignant solid tumors; assay: Tumor response; format: in vivo, human
# [5] = test system: NSCLC; assay: Tumor response in NSCLC patients, correlated with tumor genotype; format: in vivo, human
# How it was run: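 NSCLC patients treated with oral once-daily test compound had tumors assessed by RECIST v1.0 at baseline, every two cycles and at end of treatment. Response was related to genotype. Archived tumor, or a fresh baseline biopsy where feasible, was tested for EGFR and KRAS mutations and EGFR/HER2 copy number by site laboratories, Pfizer or Genzyme.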
# [6] = human, in vivo
# [7] = Schedule A (n = 111), treatment-related, all cycles
# [8] = Schedule B (n = 10), treatment-related, all cycles
# [9] = EGFR Exon 19 deletion, 17 patients
# [10] = EGFR Exon 19 deletion/T790M, 4 patients
# [11] = EGFR Exon 20 insertion, 6 patients (one not evaluable)
# [12] = EGFR mutation unknown, 12 patients (one not evaluable)
# [13] = EGFR wild type, 12 patients (one not evaluable)
compound,measurement,setting,value
COc1cc2ncnc(Nc3ccc(F)c(Cl)c3)c2cc1NC(=O)/C=C/CN1CCCCC1 [PF299804],"total number of DLTs, share of treated patients","[1]; 45 mg including loading-dose cohort, four of 71 treated patients",6%
same,"total number of DLTs, share of treated patients","[1]; 45 mg, two of 52 treated patients",4%
same,"Even ts, n/N","[1]; Schedule A, 0.5 mg/day",0/3
same,"Even ts, n/N","[1]; Schedule A, 1 mg/day",0/3
same,"Even ts, n/N","[1]; Schedule A, 2 mg/day",0/3
same,"Even ts, n/N","[1]; Schedule A, 4 mg/day",0/5
same,"Even ts, n/N","[1]; Schedule A, 8 mg/day",0/3
same,"Even ts, n/N","[1]; Schedule A, 16 mg/day",0/4
same,"Even ts, n/N","[1]; Schedule A, 30 mg/day",1/13
same,"Even ts, n/N","[1]; Schedule A, 45 mg/day (loading dose)",2/19
same,"Even ts, n/N","[1]; Schedule A, 45 mg/day",2/52
same,"Even ts, n/N","[1]; Schedule A, 60 mg/day",3/6
same,"Even ts, n/N","[1]; Schedule B, 60 mg/day",1/10
same,maximum tolerated dose (MTD),[1]; continuous once-daily dosing,45 mg/day
same,"Anorexia, Grade 1, n (%)",[2]; [7],12 (10.8) n (%)
same,"Anorexia, Grade 2, n (%)",[2]; [7],9 (8.1) n (%)
same,"Anorexia, Grade 3, n (%)",[2]; [7],2 (1.8) n (%)
same,"Anorexia, Total, n (%)",[2]; [7],23 (20.7) n (%)
same,"Dermatitis acneiform, Grade 1, n (%)",[2]; [7],11 (9.9) n (%)
same,"Dermatitis acneiform, Grade 2, n (%)",[2]; [7],3 (2.7) n (%)
same,"Dermatitis acneiform, Grade 3, n (%)",[2]; [7],6 (5.4) n (%)
same,"Dermatitis acneiform, Total, n (%)",[2]; [7],20 (18.0) n (%)
same,"Diarrhea, Grade 1, n (%)",[2]; [7],43 (38.7) n (%)
same,"Diarrhea, Grade 2, n (%)",[2]; [7],20 (18.0) n (%)
same,"Diarrhea, Grade 3, n (%)",[2]; [7],11 (9.9) n (%)
same,"Diarrhea, Total, n (%)",[2]; [7],74 (66.7) n (%)
same,"Dry skin, Grade 1, n (%)",[2]; [7],29 (26.1) n (%)
same,"Dry skin, Grade 2, n (%)",[2]; [7],1 (0.9) n (%)
same,"Dry skin, Grade 3, n (%)",[2]; [7],0 n (%)
same,"Dry skin, Total, n (%)",[2]; [7],30 (27.0) n (%)
same,"Fatigue, Grade 1, n (%)",[2]; [7],20 (18.0) n (%)
same,"Fatigue, Grade 2, n (%)",[2]; [7],15 (13.5) n (%)
same,"Fatigue, Grade 3, n (%)",[2]; [7],3 (2.7) n (%)
same,"Fatigue, Total, n (%)",[2]; [7],38 (34.2) n (%)
same,"Nausea, Grade 1, n (%)",[2]; [7],28 (25.2) n (%)
same,"Nausea, Grade 2, n (%)",[2]; [7],7 (6.3) n (%)
same,"Nausea, Grade 3, n (%)",[2]; [7],1 (0.9) n (%)
same,"Nausea, Total, n (%)",[2]; [7],36 (32.4) n (%)
same,"Rash, Grade 1, n (%)",[2]; [7],30 (27.0) n (%)
same,"Rash, Grade 2, n (%)",[2]; [7],16 (14.4) n (%)
same,"Rash, Grade 3, n (%)",[2]; [7],4 (3.6) n (%)
same,"Rash, Total, n (%)",[2]; [7],50 (45.0) n (%)
same,"Stomatitis, Grade 1, n (%)",[2]; [7],17 (15.3) n (%)
same,"Stomatitis, Grade 2, n (%)",[2]; [7],9 (8.1) n (%)
same,"Stomatitis, Grade 3, n (%)",[2]; [7],4 (3.6) n (%)
same,"Stomatitis, Total, n (%)",[2]; [7],30 (27.0) n (%)
same,"Vomiting, Grade 1, n (%)",[2]; [7],14 (12.6) n (%)
same,"Vomiting, Grade 2, n (%)",[2]; [7],3 (2.7) n (%)
same,"Vomiting, Grade 3, n (%)",[2]; [7],1 (0.9) n (%)
same,"Vomiting, Total, n (%)",[2]; [7],18 (16.2) n (%)
same,"Alopecia, Grade 1, n (%)",[2]; [8],2 (20.0) n (%)
same,"Alopecia, Grade 2, n (%)",[2]; [8],0 n (%)
same,"Alopecia, Grade 3, n (%)",[2]; [8],0 n (%)
same,"Alopecia, Total, n (%)",[2]; [8],2 (20.0) n (%)
same,"Anorexia, Grade 1, n (%)",[2]; [8],0 n (%)
same,"Anorexia, Grade 2, n (%)",[2]; [8],3 (30.0) n (%)
same,"Anorexia, Grade 3, n (%)",[2]; [8],0 n (%)
same,"Anorexia, Total, n (%)",[2]; [8],3 (30.0) n (%)
same,"Dermatitis acneiform, Grade 1, n (%)",[2]; [8],0 n (%)
same,"Dermatitis acneiform, Grade 2, n (%)",[2]; [8],3 (30.0) n (%)
same,"Dermatitis acneiform, Grade 3, n (%)",[2]; [8],0 n (%)
same,"Dermatitis acneiform, Total, n (%)",[2]; [8],3 (30.0) n (%)
same,"Diarrhea, Grade 1, n (%)",[2]; [8],2 (20.0) n (%)
same,"Diarrhea, Grade 2, n (%)",[2]; [8],5 (50.0) n (%)
same,"Diarrhea, Grade 3, n (%)",[2]; [8],2 (20.0) n (%)
same,"Diarrhea, Total, n (%)",[2]; [8],9 (90.0) n (%)
same,"Dry eye, Grade 1, n (%)",[2]; [8],1 (10.0) n (%)
same,"Dry eye, Grade 2, n (%)",[2]; [8],2 (20.0) n (%)
same,"Dry eye, Grade 3, n (%)",[2]; [8],0 n (%)
same,"Dry eye, Total, n (%)",[2]; [8],3 (30.0) n (%)
same,"Dry skin, Grade 1, n (%)",[2]; [8],1 (10.0) n (%)
same,"Dry skin, Grade 2, n (%)",[2]; [8],2 (20.0) n (%)
same,"Dry skin, Grade 3, n (%)",[2]; [8],0 n (%)
same,"Dry skin, Total, n (%)",[2]; [8],3 (30.0) n (%)
same,"Eye pain, Grade 1, n (%)",[2]; [8],2 (20.0) n (%)
same,"Eye pain, Grade 2, n (%)",[2]; [8],0 n (%)
same,"Eye pain, Grade 3, n (%)",[2]; [8],0 n (%)
same,"Eye pain, Total, n (%)",[2]; [8],2 (20.0) n (%)
same,"Fatigue, Grade 1, n (%)",[2]; [8],0 n (%)
same,"Fatigue, Grade 2, n (%)",[2]; [8],3 (30.0) n (%)
same,"Fatigue, Grade 3, n (%)",[2]; [8],1 (10.0) n (%)
same,"Fatigue, Total, n (%)",[2]; [8],4 (40.0) n (%)
same,"Nausea, Grade 1, n (%)",[2]; [8],1 (10.0) n (%)
same,"Nausea, Grade 2, n (%)",[2]; [8],2 (20.0) n (%)
same,"Nausea, Grade 3, n (%)",[2]; [8],1 (10.0) n (%)
same,"Nausea, Total, n (%)",[2]; [8],4 (40.0) n (%)
same,"Pruritus, Grade 1, n (%)",[2]; [8],2 (20.0) n (%)
same,"Pruritus, Grade 2, n (%)",[2]; [8],0 n (%)
same,"Pruritus, Grade 3, n (%)",[2]; [8],0 n (%)
same,"Pruritus, Total, n (%)",[2]; [8],2 (20.0) n (%)
same,"Rash, Grade 1, n (%)",[2]; [8],4 (40.0) n (%)
same,"Rash, Grade 2, n (%)",[2]; [8],2 (20.0) n (%)
same,"Rash, Grade 3, n (%)",[2]; [8],0 n (%)
same,"Rash, Total, n (%)",[2]; [8],6 (60.0) n (%)
same,"Skin exfoliation, Grade 1, n (%)",[2]; [8],1 (10.0) n (%)
same,"Skin exfoliation, Grade 2, n (%)",[2]; [8],0 n (%)
same,"Skin exfoliation, Grade 3, n (%)",[2]; [8],1 (10.0) n (%)
same,"Skin exfoliation, Total, n (%)",[2]; [8],2 (20.0) n (%)
same,"Skin fissures, Grade 1, n (%)",[2]; [8],2 (20.0) n (%)
same,"Skin fissures, Grade 2, n (%)",[2]; [8],1 (10.0) n (%)
same,"Skin fissures, Grade 3, n (%)",[2]; [8],0 n (%)
same,"Skin fissures, Total, n (%)",[2]; [8],3 (30.0) n (%)
same,"Stomatitis, Grade 1, n (%)",[2]; [8],1 (10.0) n (%)
same,"Stomatitis, Grade 2, n (%)",[2]; [8],1 (10.0) n (%)
same,"Stomatitis, Grade 3, n (%)",[2]; [8],1 (10.0) n (%)
same,"Stomatitis, Total, n (%)",[2]; [8],3 (30.0) n (%)
same,"Vomiting, Grade 1, n (%)",[2]; [8],2 (20.0) n (%)
same,"Vomiting, Grade 2, n (%)",[2]; [8],1 (10.0) n (%)
same,"Vomiting, Grade 3, n (%)",[2]; [8],0 n (%)
same,"Vomiting, Total, n (%)",[2]; [8],3 (30.0) n (%)
same,total AEs,[2]; all 121 patients,"1,416 AEs"
same,AEs considered to be related to study drug,[2]; all schedules,709 AEs
same,patients experiencing AEs related to study drug,"[2]; all schedules, of 121",111 patients
same,AEs considered to be related to study drug,[2]; schedule A,626 AEs
same,patients experiencing AEs related to study drug,[2]; schedule A,102 patients
same,patients with dose interruptions as a result of treatment-related AEs,[2]; schedule A,29
same,AEs considered to be related to study drug,[2]; schedule B,83 AEs
same,patients with dose interruptions as a result of treatment-related AEs,[2]; schedule B,3
same,levels of pMAPK in skin biopsy,[3],significantly decreased
same,complete responses,[4]; 110 patients with at least one response evaluation,No complete responses
same,patients with PR,"[4]; four of 110 evaluated patients, all NSCLC",3.6%
same,patients with stable disease as best response,"[4]; over all treatment cohorts, 110 evaluated",44 patients
same,objective response to treatment,[5]; 4 patients with exon 19 deletions and documented T790M,None
same,"Treatment Outcome, PD (patients)",[5]; [9],7
same,"Treatment Outcome, PR (patients)",[5]; [9],2
same,"Treatment Outcome, SD (patients)",[5]; [9],8
same,"Treatment Outcome, PD (patients)",[5]; [10],SD:2; PD:2
same,"Treatment Outcome, SD (patients)",[5]; [10],SD:2; PD:2
same,"Treatment Outcome, PD (patients)",[5]; [11],2
same,"Treatment Outcome, PR (patients)",[5]; [11],1
same,"Treatment Outcome, SD (patients)",[5]; [11],2
same,"Treatment Outcome, PD (patients)","[5]; EGFR L858R, 4 patients",1
same,"Treatment Outcome, SD (patients)","[5]; EGFR L858R, 4 patients",3
same,"Treatment Outcome, PD (patients)","[5]; EGFR mutant, Other, 2 patients",SD: 1; PD:1
same,"Treatment Outcome, SD (patients)","[5]; EGFR mutant, Other, 2 patients",SD: 1; PD:1
same,"Treatment Outcome, IND (patients)",[5]; [12],1
same,"Treatment Outcome, PD (patients)",[5]; [12],2
same,"Treatment Outcome, PR (patients)",[5]; [12],1
same,"Treatment Outcome, SD (patients)",[5]; [12],7
same,"Treatment Outcome, IND (patients)",[5]; [13],1
same,"Treatment Outcome, PD (patients)",[5]; [13],5
same,"Treatment Outcome, SD (patients)",[5]; [13],5
same,"Treatment Outcome, SD (patients)","[5]; HER2 amplified, 2 patients",SD:2
same,additional patients with stable disease (SD) of ≥6 weeks duration,[5]; NSCLC patients,28 patients
same,terminal half-life (t1/2),[6],59 to 85 h
